“And” between values parts separate entries of the source, which are not always exact repeats. Equal entries are not always repeated.

This experiment concerns Plasmodium yoelii. Put plainly: NOVARTIS: Antimalarial liver stage activity measured as reduction in Plasmodium yoelii schizont area in HepG2-A16-CD81 cells by immuno-fluorescence, and median schizont size at 10uM compound concentration. Format: functional, organism-based. In a few lines:
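Host and parasite nuclei stained with Hoechst 33342, parasites with αPyHSP70 antibody; 25 images per well by high-content imaging; median parasite (schizont) area measured by automated image analysis, ~50 schizonts per experiment, two or more independent experiments.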

[1] abbreviates: Plasmodium yoelii, HepG2-A16-CD81.

`Brc1ccc(Nc2nc(NCc3ccco3)c3ccccc3n2)cc1` gave a Schizont size of 35.17 um. This molecule also yielded an IC50 under setting [1] of 163 nM.
`COc1ccc2[nH]c3ccccc3c(=O)c2c1` returned a Schizont size of 30.27 um. Under setting [1], this molecule yielded an IC50 of 135 nM.
The corresponding values for `c1ccc(OCCOc2ccc(Nc3ccnc4cc5ccccc5cc34)cc2)cc1` are 18.06 um and 67.5 nM.
Consider `CCC1CN2CCc3cc(OC)c(OC)cc3C2CC1CC1NCCc2cc(OC)c(OC)cc21.Cl` (centres undefined), for which the Schizont size is given as 13.78 um. For the same molecule, under setting [1], the IC50 was found to be 80.2 nM.
Taken in the same sequence, the figures for `OC1=C2C(=Nc3ccccc3SC2c2ccccc2)c2ccccc21` (centres undefined) were 28.39 um and 93.7 nM.
The molecule `COc1cccc(Nc2nc(NCCO)c3ccccc3n2)c1.Cl` had a Schizont size of 54.9 um. The same molecule showed an IC50 under setting [1] of 62.3 nM.
Taken in the same sequence, the figures for `Cc1nc2ccccc2c(O)c1CC=C(Cl)Cl` were 43.21 um and 130 nM.
In turn, `CC(C)(C)C1CCc2[nH]c3ccccc3c(=O)c2C1` (centres undefined) registered a Schizont size of 22.13 um. This molecule showed an IC50 under setting [1] of 98.3 nM.
The corresponding values for `Oc1cccc2ccc(Nc3ccccn3)nc12` are 30.16 um and 142 nM.
Taken in the same sequence, the figures for `CCCCc1c(C)nc2ccc(Br)cc2c1O` were 25.99 um and 64.7 nM.
The corresponding values for `CC(Oc1ccc(Cl)cc1Cl)c1nc(-c2ccc(NC(=O)c3ccco3)cc2)no1` (centres undefined) are 28.18 um and 154 nM.
Regarding `COc1ccc2nc(C)cc(Nc3ccc(Oc4ccc5ccccc5c4Cl)c(Cl)c3)c2c1`, the Schizont size is 31 um. The molecule further showed an IC50 under setting [1] of 114 nM.
On to `CC1(C)N=C(N)N=C(N)N1c1ccccc1.Cl`, for which the Schizont size is reported as 37.05 um. Moreover, 100 nM corresponded to half-maximal inhibition under setting [1] (IC50).
`c1ccc(-c2csc(Nc3nc4cc5c(cc4s3)OCO5)n2)nc1` came in with a Schizont size of 34.44 um. The molecule also showed an IC50 under setting [1] of 78.9 nM.
Taken in the same sequence, the figures for `CCCCSc1oc(C)nc1[P+](c1ccccc1)(c1ccccc1)c1ccccc1` were 22.13 um and 82.1 nM.
The corresponding values for `CCOc1ccc(Nc2nc(NCc3ccco3)c3ccccc3n2)cc1` are 75.78 um and 105 nM.
Taken in the same sequence, the figures for `CCCCCCCn1c2c(c(=N)c3ccccc31)CCC2.I` were 23.59 um and 76.5 nM.
`CC(C)NC(=O)c1cc(NC(=O)c2cccs2)ccc1N1CCc2ccccc2C1`: the Schizont size is given as 26.93 um. This molecule came in with an IC50 under setting [1] of 74.8 nM.
Taken in the same sequence, the figures for `CCN1C(=O)N(CC)C(NNC(N)=S)C1NNC(N)=S` (centres undefined) were 103.75 um and 68.6 nM.
Taken in the same sequence, the figures for `Clc1ccccc1-c1nc([P+](c2ccccc2)(c2ccccc2)c2ccccc2)c(N2CCOCC2)o1` were 20.56 um and 95.6 nM.
The corresponding values for `Cn1ncnc2c(=O)n(C)c(=O)nc1-2` are 12.53 um and 103 nM.
Turning to `C[C@@H]1CCC[C@@H](C[C@H]2Cc3cc(O)cc(O)c3C(=O)O2)O1`, the Schizont size came to 41.96 um. For the same molecule, the IC50 under setting [1] worked out at 112 nM.
The corresponding values for `CN(C)c1oc(-c2ccc(Cl)cc2Cl)nc1[P+](c1ccccc1)(c1ccccc1)c1ccccc1.[I-]` are 19.41 um and 129 nM.
Taken in the same sequence, the figures for `CCN(CC)CCCN(Cc1cc2cc(OC)c(OC)cc2[nH]c1=O)C(=S)Nc1cccc(Cl)c1` were 60.54 um and 162 nM.
`Cc1cc(C)nc(NC(=N)Nc2cccc(O)c2)n1` registered a Schizont size of 88.2 um. This molecule also yielded an IC50 under setting [1] of 152 nM.
In the case of `COc1ccc2sc(Nc3nc(-c4ccccn4)cs3)nc2c1`, the Schizont size is on record as 28.91 um. In addition, under setting [1], the midpoint of inhibition, the IC50, lay at 159 nM.
Taken in the same sequence, the figures for `CC(Oc1ccc(Cl)cc1Cl)c1nc(-c2ccc(NC(=O)c3cccs3)cc2)no1` (centres undefined) were 21.92 um and 114 nM.
The corresponding values for `Cl.OCCNc1nc(Nc2ccc(F)cc2)nc2ccccc12` are 91.12 um and 136 nM.
Taken in the same sequence, the figures for `Cc1ccc(-c2cc3nc4c(c(O)n3n2)CCCC4)cc1` were 26.41 um and 75.3 nM.
For `Cc1nc([P+](c2ccccc2)(c2ccccc2)c2ccccc2)c(N2CCCCC2)o1`, the Schizont size is recorded as 25.57 um. The molecule further had an IC50 under setting [1] of 82.4 nM.
In the case of `Cc1nc2cc(-c3ccc(I)cc3)nn2c(O)c1C`, the Schizont size is 35.28 um. For the same molecule, the IC50 under setting [1] stood at 118 nM.
For the molecule `CC1(C)N=C(N)N=C(N)N1c1ccc(Oc2ccc(Cl)cc2)c(Cl)c1.Cl`, the Schizont size is recorded as 27.76 um. The molecule further displayed an IC50 under setting [1] of 73 nM.
Taken in the same sequence, the figures for `Cc1cc(NC(c2cccc(Br)c2)c2ccc3cccnc3c2O)no1` (centres undefined) were 16.28 um and 147 nM.
The corresponding values for `COc1ccc(-c2n(C)c3ccccc3[n+]2CC(=O)OC2CC(C)CCC2C(C)C)cc1.[Cl-]` (centres undefined) are 14.3 um and 156 nM.
The corresponding values for `Cc1oc2c(c1C(=O)NCCCn1ccnc1)C(=O)c1ccccc1C2=O` are 12.53 um and 119 nM.
Regarding `CCOC(=O)c1cnc2ccc(OC)cc2c1O`, the Schizont size is 30.16 um and 29.96 um. Also, for the setting “hepg2-a16-cd81”, the IC50 was 135 nM and 293 nM.
Take `CC(=O)N(C1=C(N(C)C)C(=O)c2ccccc2C1=O)c1ccc(F)cc1`: the Schizont size is listed as 23.8 um. The molecule also returned an IC50 under setting [1] of 57.3 nM.
Taken in the same sequence, the figures for `Cc1ccc2cc(C)c(Nc3ccc(Cl)cc3)nc2c1` were 42.06 um and 148 nM.
The corresponding values for `Cl.Fc1ccc(Nc2nc(NCc3ccco3)c3ccccc3n2)cc1` are 45.3 um and 74.9 nM.
The corresponding values for `O=c1c2ccccc2[nH]c2ccc(I)cc12` are 24.95 um and 105 nM.
Molecule `CCCCN(CC)CCNC(=O)C1c2ccccc2C(=O)N(Cc2ccc(F)cc2)C1c1ccc(OC)cc1` (centres undefined) registered a Schizont size of 63.36 um. Also, the IC50 under setting [1] was found to be 89.1 nM.
The corresponding values for `O=C(Nc1ccc(-c2ccc(Cl)cc2)cc1)c1cccs1` are 31.73 um and 151 nM.
Taken in the same sequence, the figures for `Cc1cccc2c1[nH]c1nc(SCC(C)C)nnc12` were 36.43 um and 152 nM.
Taken in the same sequence, the figures for `CCOC(=O)c1ccc(NCc2c(C)[nH]c3ccccc3c2=O)cc1` were 18.27 um and 137 nM.
The molecule `O=C(NC1CC1)c1ccc(CSCc2ccccc2Cl)o1` came in with a Schizont size of 26.09 um. The molecule also returned an IC50 under setting [1] of 140 nM.
Taken in the same sequence, the figures for `O=C1c2ccccc2C2=Nc3ccccc3SC(c3cccc(F)c3)C12` (centres undefined) were 30.06 um and 162 nM.
The corresponding values for `Br.Cc1ccnc(Nc2nc(-c3ccccn3)cs2)c1` are 19.21 um and 95.6 nM.
Taken in the same sequence, the figures for `OC1=C2C(=Nc3ccccc3SC2c2cccs2)c2ccccc21` (centres undefined) were 25.89 um and 90.4 nM.
`c1ccc(CNc2nc(Nc3ccccc3)nc3ccccc23)cc1` registered a Schizont size of 29.85 um. The IC50 under setting [1] stood at 153 nM.
The corresponding values for `CCCCCCOc1ccc(NC(=O)c2cccs2)cc1` are 27.87 um and 139 nM.
Taken in the same sequence, the figures for `COc1ccccc1Nc1nc(NCc2ccccc2)c2ccccc2n1.Cl` were 40.29 um and 91.3 nM.
Taken in the same sequence, the figures for `CCCCNC(=O)C1CCC(CN(Cc2c(Cl)cccc2Cl)S(=O)(=O)c2ccc(Br)cc2)CC1` (centres undefined) were 29.64 um and 124 nM.
The molecule `O=C1C(Nc2ccc(O)cc2)=CC(=NS(=O)(=O)c2cccs2)c2ccccc21` showed a Schizont size of 12.53 um. Moreover, the IC50 under setting [1] is 85.6 nM.
Turning to `COc1ccc(CN2CCOc3ccc(C(C)(O)CN(C)C)cc3C2)cc1C` (centres undefined), the Schizont size is reported as 87.05 um. The molecule further yielded an IC50 under setting [1] of 67.5 nM.
Taken in the same sequence, the figures for `CCCCCC[n+]1ccccc1C=Cc1ccc(N(C)C)cc1.[I-]` were 16.8 um and 55.9 nM.
The corresponding values for `[Br-].c1ccc(-c2nn(-c3ccccc3)[n+](-c3ccccc3)n2)cc1` are 26.51 um and 107 nM.
The corresponding values for `O=c1c2c([nH]c3ccccc13)CCCCCCCCCC2` are 25.15 um and 99 nM.
`CCC(C)(C)c1ccc(OCCOCC[n+]2ccccc2)c(C(C)(C)CC)c1.[Cl-]` returned a Schizont size of 13.88 um. This molecule also returned an IC50 under setting [1] of 96.2 nM.
Take `O=C(Nc1ccc2oc(-c3cccc4ccccc34)nc2c1)c1ccc([N+](=O)[O-])o1`: the Schizont size turned out to be 13.99 um. This molecule showed a half-maximal inhibitory concentration (IC50) under setting [1] of 72.5 nM.
With `O=C1C2=C(Nc3ccccc3SC2c2ccc(OCc3ccccc3)cc2)c2ccccc21` (centres undefined), the Schizont size came to 23.17 um. Further, the IC50 under setting [1] is 58 nM.
Taken in the same sequence, the figures for `N=c1c2c(n(Cc3ccc(Cl)cc3)c3c1CCC3)CCC2` were 32.57 um and 91.1 nM.
`Cc1ccc(-c2cn3c([n+]2-c2ccc(C)cc2)CCCCC3)cc1` came in with a Schizont size of 27.24 um. Further, the IC50 under setting [1] came to 146 nM.
As to `[I-].c1ccc(CSc2scnc2[P+](c2ccccc2)(c2ccccc2)c2ccccc2)cc1`, the Schizont size is recorded as 21.61 um. Under setting [1], this molecule gave an IC50 of 68.5 nM.
The molecule `Oc1c(CN2CCN(Cc3ccc4cccnc4c3O)CC2)ccc2cccnc12` registered a Schizont size of 21.19 um. In addition, the IC50 under setting [1] was 96.6 nM.
As to `COc1ccc(C2N(Cc3ccccc3)c3ccccc3N2Cc2ccccc2)cc1`, the Schizont size is 30.79 um. Under setting [1], the IC50 was determined as 121 nM.
`OC1=C2C(=Nc3ccccc3SC2c2ccco2)c2ccccc21` (centres undefined) came in with a Schizont size of 31.63 um. Further, the IC50 under setting [1] amounted to 113 nM.
Taken in the same sequence, the figures for `Cc1nc2c(C)cccc2c(O)c1CC=C(Cl)Cl` were 31.21 um and 169 nM.

The term IC50 denotes the midpoint of a concentration-inhibition curve. Read a high IC50 as lower potency.

Source of the values: ChEMBL document CHEMBL1789904, “Imaging of Plasmodium liver stages to drive next-generation antimalarial drug discovery” (Science, 2011).
